Compound activity deposited in PubChem BioAssay by several laboratories.
Sampled rows, rich in hits. Any-hit rate of the full collection: about 2.9%.
SENP8 block-1: SENP8 protease inhibition. Q96LD8. purified SENP8, Z-RLRGG-aminoluciferin cleavage, luminescence. inhibition, % at 10 µM. hit rate 1.2% among 330,000; in the data active means inhibition above about 50%
Target sequence (Q96LD8 whole entry, looked up): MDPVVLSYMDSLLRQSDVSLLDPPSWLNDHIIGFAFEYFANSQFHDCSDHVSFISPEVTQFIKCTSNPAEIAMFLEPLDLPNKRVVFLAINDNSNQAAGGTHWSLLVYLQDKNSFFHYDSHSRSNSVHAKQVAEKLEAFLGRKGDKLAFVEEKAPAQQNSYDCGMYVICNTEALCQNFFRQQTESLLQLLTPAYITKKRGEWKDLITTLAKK
SENP1 FRET inh: SENP1 (human) catalytic domain inhibition. Q9P0U3. inhibition, % at 10 µM. recombinant SENP1 catalytic domain, CyPet-SUMO1-YPet FRET cleavage. hit rate 0.21% among 360,000;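 active means inhibition at least 30% at 10 µM, raw YFP signal under a set limit, fluorescence ratio 0.5 to 1.5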;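 further: 0% = enzyme with DMSO and 100% = no enzyme wells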
Target sequence (Q9P0U3 419-644 limits assumed): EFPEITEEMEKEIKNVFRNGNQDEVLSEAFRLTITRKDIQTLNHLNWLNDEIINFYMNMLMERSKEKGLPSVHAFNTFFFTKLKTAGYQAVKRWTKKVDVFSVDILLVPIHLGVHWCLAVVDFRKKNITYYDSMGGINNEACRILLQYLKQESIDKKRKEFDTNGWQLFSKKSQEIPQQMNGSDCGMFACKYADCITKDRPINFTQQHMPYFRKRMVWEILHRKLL
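Controls: no-enzyme wells low, DMSO-plus-enzyme wells high control. Test system: human recombinant His6-tagged SENP1 catalytic domain enzyme. Reagent: SFCypet-SUMO1-SFYpet FRET protein substrate, 25 nM final. Doses: one dose per compound, 10 µM, 0.5% DMSO. Detection: FRET, CFP and YFP emission. Timing: 50 min reaction at room temperature.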
SENP7 block: inhibitors of human SENP7 protease; Q9BQF6; recombinant SENP7, Z-RLRGG-aminoluciferin luminescence, 40 min; inhibition, % at 5 µM; hit rate 1.5% among 330,000; AID 434973;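 active means inhibition above about 50% at the single test dose, limit read from the data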;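 further: plate controls were DMSO with enzyme for no effect and no enzyme buffer wells for full effect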
HSP90 refold inh: inhibitors of HSP90 luciferase refolding in rabbit reticulocyte lysate; luciferase refolding luminescence, 3 h; inhibition, % at 5.6 µM; hit rate 0.91% among 290,000;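 active means inhibition above the screen-wide mean plus 3 SD, computed separately per campaign, cut at about 16% in these data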;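 further: 0% = DMSO wells and 100% = 60 µM geldanamycin wells; inhibitors lower the luminescence because luciferase stays unfolded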
SENP8 block-2: SENP8 (human) protease inhibition | recombinant SENP8, Nedd8 substrate fluorescence | AID 602440 | Q96LD8 | hit rate 0.64% among 360,000 | inhibition, % at 20 µM; in the data active means inhibition mostly above about 40%, no sharp cut-off; inactive means mostly below about 27%
SENP6 block: SENP6 protease inhibition; Q9GZR1; hit rate 1.8% among 330,000; AID 2599; Recombinant SENP6 catalytic domain, aminoluciferin luminescence; inhibition, % at 10 µM;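 active means inhibition above about 50% at the single tested dose, limit read from the data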;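 further: plate controls were DMSO wells with enzyme for no effect and DMSO wells lacking enzyme for full effect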
HSP90 confirm: confirmation of HSP90 inhibitors; AID 1846; rabbit reticulocyte lysate, luciferase refolding luminescence, 3 h; hit rate 64% among 2,300; shares compounds with HSP90 refold inh; inhibition, % at 5.9 µM; in the data active means inhibition above about 18%;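 further: 0% = vehicle wells and 100% = reference inhibitor wells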
FLuc counter: blocks native firefly luciferase in HSP90 counter-screen; purified native firefly luciferase, luminescence; AID 1847; hit rate 48% among 2,300; inhibition, % at 5.9 µM; shares compounds with HSP90 refold inh;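 active means inhibition above the mean inhibition of all tested sample wells plus 3 SD, cut at about 10% in these data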;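 further: 0% = DMSO with luciferase and 100% = wells lacking luciferase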
* marks the source's active call; other numbers are inactive results; i = inactive; · = no result shown.

SMILES | SENP8 block-1 | SENP1 FRET inh | SENP7 block | HSP90 refold inh | SENP8 block-2 | SENP6 block | HSP90 confirm | FLuc counter
CC1(C)C(=O)Nc2ccccc2N1C(=O)COC(=O)c1cccnc1Cl | -6 | 0 | 12 | · | 6 | -4 | · | ·
COc1ccc(S(=O)(=O)N2CCSC2C)cc1C (centres undefined) | -14 | -1 | -13 | 2 | 6 | -10 | · | ·
O=C(O)c1ccc(N=NN2CCCCCC2)cc1 | 3 | 3 | 2 | 21* | 26 | 19 | 42* | 12*
Cc1noc(C)c1COc1ccccc1C(=O)N(C)CC(=O)Nc1ccc(F)c(F)c1F | 7 | 2 | 4 | · | 3 | -8 | · | ·
CC(C)C(O)(CC#CCN1CCCC1)c1ccccc1 (centres undefined) | -8 | 2 | 1 | 59* | 3 | -25 | -5 | -6
CC(C(=O)N1CCN(c2ccccc2)CC1)c1ccc([N+](=O)[O-])cc1 (centres undefined) | -6 | 2 | -3 | -3 | 11 | 1 | · | ·
COC(=O)[C@]12CCCCC=C1N(Cc1ccco1)C(=O)[C@H](CC(=O)NCc1ccccc1)C2 | · | -1 | · | · | 5 | · | · | ·
Cc1nnsc1-c1nc2ccccc2[nH]1 | -13 | -3 | -9 | -2 | i | -8 | · | ·
O=C(CC1CS(=O)(=O)CC1CC(=O)Nc1ccc2c(c1)OCCO2)Nc1ccc2c(c1)OCCO2 (centres undefined) | 7 | -5 | 0 | 59* | -3 | -3 | 68* | 62*
Cn1cc(CN2CCCC(C(=O)Nc3cccc(-c4cc5ccccc5[nH]4)c3)C2)cn1 (centres undefined) | -2 | -8 | 4 | 23* | -393 | -7 | 7 | -11
Cc1[nH]n(-c2ccccc2)c(=O)c1N=Nc1ccc(C(N)=O)cc1 | 0 | 4 | 7 | 25* | 22 | 0 | 39* | -5
Cc1ccc2oc(/N=C(\N)NC(=O)C(C)(C)C)nc2c1 | 36 | -2 | 65* | 81* | -2 | 37 | 85* | 83*
COC(=O)N(C)c1nc2ccccc2s1 | -4 | 1 | 4 | 2 | 27 | -13 | · | ·
O=C(OCC(=O)N1CCC(Cc2ccccc2)CC1)c1cccnc1Cl | -6 | 1 | -3 | · | 17 | -7 | · | ·
O=C(CCc1ccccc1)N=C1SC2CS(=O)(=O)CC2N1Cc1ccccc1 (centres undefined) | -5 | 1 | -4 | -1 | 3 | -7 | · | ·
COc1ccc(N2CCN(C(=O)c3ccc4nc(N5CCCCC5)sc4c3)CC2)cc1 | 7 | -1 | 5 | 19* | -3 | -5 | 29* | -8
O=C(Nc1ccccc1C(=O)N1CCCC1)c1ccccc1 | -1 | 2 | -3 | 27* | 2 | -5 | -3 | -5
Cc1nn(-c2ccc(N3CCCCC3)nn2)c(C)c1CCC(=O)Nc1ccc(F)cc1 | -3 | 3 | 7 | 0 | -8 | -3 | · | ·
Cc1cccc(NC(=O)c2cc[n+]([O-])cc2)c1C | -7 | -1 | -8 | -6 | 9 | -16 | · | ·
CCC(O)C1CCN(C(=O)c2ccc(OC3CCN(Cc4ccccn4)CC3)cc2)CC1 (centres undefined) | 9 | -10 | 4 | 2 | 0 | 12 | · | ·
CCCCS/C(N)=N/N=C/c1ccccc1O | 0 | 1 | 0 | -7 | -11 | -7 | · | ·
Cc1ccc(C(=O)OCC(=O)Nc2ccccc2)cc1NC(=O)c1ccco1 | -3 | 2 | -3 | 0 | 6 | -9 | · | ·
CCC(=O)N/N=C/c1ccc(OS(=O)(=O)c2ccccc2)cc1 | -14 | 1 | 1 | 22* | 15 | -31 | -1 | -4
CC1Cc2cc(/C(O)=C3/C(=O)C(=O)N(CCCn4ccnc4)C3c3ccco3)ccc2O1 (centres undefined) | -8 | -9 | 11 | 42* | -50 | 5 | 40* | 39*
Cc1ccccc1NC(=S)NNC(=O)c1csc2c1CCC(C)C2 (centres undefined) | 39 | 3 | 41 | 67* | 16 | 46 | 61* | 52*
COCCn1c(SCC(=O)Nc2ccc3c(c2)OCCO3)nnc1-c1ccncc1 | 4 | 0 | 6 | · | 16 | -6 | · | ·
C/C(=N\NS(=O)(=O)c1ccc(C)c([N+](=O)[O-])c1)c1cccs1 | 0 | -2 | 1 | -2 | 8 | -23 | · | ·
CCCC[n+]1ccn(-c2nc3ccccc3nc2[N-]S(=O)(=O)c2ccccc2)c1 | -6 | -124 | 5 | 1 | -295 | 8 | · | ·
